Data published in article PMC4160068 (ACS chemical biology, 2014).

Columns and labels:
[1] = tested on: A375 and SKMEL5 parental cells; assay: MTS viability of parental BRAF-mutant melanoma cells under PLX4032; type: cell-based; details: concentrations in which PLX-R derivative lines grew
PKCδ = PKCδ (Homo sapiens, UniProt Q05655); assay: In vitro kinase assay, PKCδ; type: biochemical
[2] = tested on: melanoma cell lines with NRAS mutations (SBcl2, FM6, SKMEL2, WM1366, WM1361A, WM852); assay: MTS cell survival assay in NRAS-mutant melanoma lines; type: cell-based; details: 24, 48, 72 hr
Method in brief: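 Cell lines carrying NRAS Q61 mutations (SBcl2, FM6, SKMEL2, WM1366, WM1361A, WM852) exposed to test compounds at 2 or 5 µM, or 0.2 or 0.5 µM (0.1 and 2 µM also in SBcl2). MTS read at 24, 48 and 72 hr. Controls: DMSO vehicle and 2 µM negative control compound. Mean of triplicates ± SD; p versus DMSO at 72 hr.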

SBcl2 melanoma cells = assay: Clonogenic colony assay; type: cell-based; details: SBcl2, 1 µM, 48 hr of drug exposure, then 8 days without inhibitor
Method in brief: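 SBcl2 cells exposed to test compound at 1 µM for 0, 12, 24 or 48 hr. Equal numbers of viable cells from each condition then replated at low density and grown 8 days in inhibitor-free medium. Colony-forming ability compared across exposure times.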

[3] = tested on: caspase 3/7 in SBcl2 cells; assay: Caspase 3/7 activity assay; type: cell-based; details: SBcl2, 5 µM, 24 hr
SBcl2 cells = assay: DNA fragmentation; type: cell-based; details: 24 hr
Method in brief: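 SBcl2 cells treated 24 hr with test compound (5 or 0.5 µM) alone, or at 0.5 µM together with pan-caspase inhibitor Z-VAD-FMK (100 µM). Sub-G1 (fragmented DNA) fraction measured by flow cytometry. Mean of duplicates with SD.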

[4] = cited from earlier work
mice = details: administered orally or intraperitoneally to mice; cited from earlier work
[5] = tested on: normal primary cells or cell lines; details: at the concentrations employed herein; cited from earlier work
[6] = tested on: cancer cells with activation of RAS or RAS signaling; assay: "Ras-specific" cytotoxicity
[7] = tested on: MKK4-JNK-H2AX pathway in SBcl2 cells; assay: Immunoblot analysis of JNK pathway signaling; type: cell-based; details: pre-treatment 50 µM, data not shown

Chain of PKCδ (Q05655 whole entry): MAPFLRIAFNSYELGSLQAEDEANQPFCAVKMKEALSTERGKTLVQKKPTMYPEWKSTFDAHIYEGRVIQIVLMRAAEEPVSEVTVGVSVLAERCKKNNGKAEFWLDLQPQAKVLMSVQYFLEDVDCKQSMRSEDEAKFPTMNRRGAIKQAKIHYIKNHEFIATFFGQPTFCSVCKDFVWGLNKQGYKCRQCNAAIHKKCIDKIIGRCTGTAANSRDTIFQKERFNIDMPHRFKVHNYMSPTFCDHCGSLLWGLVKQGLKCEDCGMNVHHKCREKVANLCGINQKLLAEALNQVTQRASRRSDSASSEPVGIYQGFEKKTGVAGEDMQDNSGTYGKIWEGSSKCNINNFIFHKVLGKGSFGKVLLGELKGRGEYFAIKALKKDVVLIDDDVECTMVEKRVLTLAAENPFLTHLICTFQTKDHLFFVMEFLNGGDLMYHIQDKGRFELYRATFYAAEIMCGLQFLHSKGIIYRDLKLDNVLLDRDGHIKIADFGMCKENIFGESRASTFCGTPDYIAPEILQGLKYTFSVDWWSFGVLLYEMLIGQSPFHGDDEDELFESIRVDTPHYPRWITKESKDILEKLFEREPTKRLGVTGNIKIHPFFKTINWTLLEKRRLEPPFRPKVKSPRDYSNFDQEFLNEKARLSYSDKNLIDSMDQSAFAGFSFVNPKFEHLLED

Compound: CCCS(=O)(=O)Nc1ccc(F)c(C(=O)c2c[nH]c3ncc(-c4ccc(Cl)cc4)cc23)c1F [PLX4032, vemurafenib]
- Cytotoxicity to parental cells [1]: cytotoxic

Compound: CC(=O)c1c(O)c(C)c(O)c(Cc2c(O)c3c(c(C(=O)/C=C/c4ccccc4)c2O)OC(C)(C)C=C3)c1O [Rottlerin, rottlerin]
- IC50 (PKCδ; PKCδ IC50, in vitro kinase assay): 3 to 5 µM
- PKCδ/PKCα Selectivity (PKCδ; PKCδ over PKCα): 28-fold
- Cell proliferation (MTS) ([2]; 2 µM): intermediate inhibitory effects
- Cell proliferation (MTS) ([2]; 5 µM): consistently inhibited proliferation of all cell lines
- Reduction in the number of colonies (SBcl2 melanoma cells): approximately 40 fold
- Increase in caspase 3/7 activity vs vehicle (DMSO) [3]: 5 fold
- Proportion of sub-G1 population (fragmented DNA) (SBcl2 cells; SBcl2, 5 µM): significantly higher
- Aqueous solubility [4]: moderate
- Tolerability (mice): well-tolerated
- Cytostatic or cytotoxic effect on normal cells [5]: not cytostatic or cytotoxic
- "Ras-specific" Cytotoxicity [6]: 3 to 5 µM

Compound: carbobenzoxy-valyl-alanyl-aspartyl-[Omethyl]-fluoromethylketone [Z-VAD-FMK]
- B106-induced DNA fragmentation (SBcl2 cells; SBcl2 pretreated with 100 µM, B106 0.5 µM): significantly abrogated
- B106-induced caspase 3 cleavage (immunoblot) [7]: prevented
